Measurements pooled from the literature.
Protocols differ between the studies behind these lines.
Target: Citron Rho-interacting kinase (CIT, Homo sapiens, UniProt O14578)

For CN(C)c1nccc(-c2cnn3ncccc23)n1, the remaining binding was 86% (binding; 1 µM).
CNC(=O)c1ccc(Nc2ncc(C(F)(F)F)c(NCc3nccnc3N(C)S(C)(=O)=O)n2)cc1 gave a remaining binding of 68% (cell-free assay, competition with immobilised ligand; 0.1 µM).
c1cnn2ncc(-c3ccnc(N4CCC45COC5)n3)c2c1 gave a remaining binding of 84% (binding; 1 µM).
With O=C(NCCCN1CCOCC1)c1ccc(Nc2nccc(-c3cc4ccccc4s3)n2)cc1 the remaining binding was 77% (binding, competition with immobilised ligand; 1 µM).
With C[C@H]1CCN(c2nccc(-c3cnn4ncccc34)n2)C1 the remaining binding was 69% (binding; 1 µM).
With O=C(NCC1CCOCC1)c1n[nH]cc1NC(=O)c1c(F)cccc1F the remaining binding was 100% (binding, competition with immobilised ligand; 1 µM).
The remaining binding of CCN1CCN(Cc2ccc(C(=O)Nc3ccc(C)c(Oc4ccc5c(c4)CC(=O)N5)c3)cc2C(F)(F)F)CC1 is reported as 65% (binding, competition with immobilised ligand; 1 µM).
The remaining binding of CS(=O)(=O)N1CCCC(NC(=O)[C@H](CCC2CCCCC2)NC(=O)c2ccc(CNC(=O)c3cnc4ccccn34)cc2)C1 (stereo partly shown) is reported as 100% (cell-free assay, competition with immobilised ligand; 0.1 µM).
CN(CCCC(F)(F)F)c1nccc(-c2cnn3ncccc23)n1 gave a remaining binding of 88% (binding; 1 µM).
With CCC(=O)N[C@H]1CC[C@@H](C(=O)N(C)c2ccc(-c3nc4ccccc4o3)cc2)C1 the remaining binding was 99% (cell-free assay, competition with immobilised ligand; 1 µM).
With O=C(c1ccc(Nc2ncc(Cl)c(-c3cc4ccccc4s3)n2)cc1)N1CCC(N2CCCC2)CC1 the remaining binding was 30% (binding, competition with immobilised ligand; 1 µM).
The remaining binding of CC1CCCN1c1nccc(-c2cnn3ncccc23)n1 (stereo not shown) is reported as 82% (binding; 1 µM).
With O=C(c1ccc(Nc2nccc(-c3cc4ccccc4s3)n2)cc1)N1CCC(N2CCCC2)CC1 the remaining binding was 57% (binding, competition with immobilised ligand; 1 µM).
With O=C(NCc1ncc(C(F)(F)F)cc1Cl)c1ccc2c(c1)C1(CCS(=O)(=O)CC1)[C@@H](C1CC1)N2S(=O)(=O)c1ccc(F)cc1 the remaining binding was 84% (cell-free assay, competition with immobilised ligand; 1 µM).
The remaining binding of c1cncc(-c2cccc(Nc3nccc(NC4CCCCC4)n3)c2)c1 is reported as 42% (binding, competition with immobilised ligand; 10 µM).
For C[C@@H](c1cccc(C#N)c1)n1cc(Cl)cc(C(N)=O)c1=N, the remaining binding was 100% (cell-free assay, competition with immobilised ligand; 1 µM).
N[C@H]1CCN(c2nccc(-c3cnn4ncccc34)n2)C1 has a remaining binding of 100% (binding; 1 µM).
O=c1nc(-c2ccccn2)sc2ccccc12 has a remaining binding of 100% (binding, competition with immobilised ligand; 1 µM).
COc1cnc(Nc2cccc(S(N)(=O)=O)c2)nc1N1CCN(c2ccccc2)CC1 gave a remaining binding of 100% (binding, competition with immobilised ligand; 1 µM).
